Screening data as filed in PubChem BioAssay.
STEP block – inhibitors of human striatal-enriched phosphatase STEP | P54829 | recombinant STEP, OMFP fluorogenic substrate, fluorescence | inhibition, % at 20 µM | 0.25% of 360,000 active | AID 588621;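 active = inhibition at 20 µM, scaled per plate between control wells, above about 37%, limit read from the data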
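Material: STEP (striatal-enriched tyrosine phosphatase) enzyme, cell-free; Compound dosing: 20 µM single dose in 1% DMSO; Technique: fluorescence read at 480 nm ex / 540 nm em; Times: reaction 20 min, ambient temperature; Medium: 50 mM Bis-Tris pH 6.0 with 2.5 mM DTT and 0.005% Tween 20; Also added: OMFP at 25 µM.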
Scp1 inh – Scp-1 (human) phosphatase inhibition. Q9GZU7. Recombinant Scp1, phosphopeptide, malachite green phosphate absorbance. inhibition, % at 20 µM. 0.88% of 340,000 active;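 active = inhibition above about 50% at 20 µM, limit read from the data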
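Test system: SCP-1 catalytic domain; Buffer or medium: Acidic Tris acetate buffer with magnesium and detergent; Also added: Phosphorylated 17-residue peptide substrate; Compound: single 20 µM dose, 1% DMSO; Schedule: enzyme reaction 45 min at room temperature, colour 5 min, stabilisation 30 min; Signal: Phosphate-binding colour reagent, absorbance read at 630 nm.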
SUMO1-SIM PPI – SUMO1-SIM interaction modulation; P63165; SUMO1 binding to a labelled peptide, TR-FRET, 1 h; inhibition, % at 20 µM; 0.33% of 360,000 active; AID 602429; in the data active = inhibition above about 37%
NadD inh – NadD (S. aureus) enzyme inhibition | purified NadD enzyme, colorimetric absorbance read-out | AID 602399 | inhibition, % at 20 µM | 0.78% of 360,000 active; in the data active = inhibition above about 26%
DNMT1 block – blocks human DNA methyltransferase DNMT1 | DNMT1 molecular beacon, Hinp1I cleavage, fluorescence | inhibition (reported as % activation of signal), % at 10 µM | 0.83% of 360,000 active; in the data active = inhibition above about 50%
Target sequence (P26358 504-1616 limits assumed): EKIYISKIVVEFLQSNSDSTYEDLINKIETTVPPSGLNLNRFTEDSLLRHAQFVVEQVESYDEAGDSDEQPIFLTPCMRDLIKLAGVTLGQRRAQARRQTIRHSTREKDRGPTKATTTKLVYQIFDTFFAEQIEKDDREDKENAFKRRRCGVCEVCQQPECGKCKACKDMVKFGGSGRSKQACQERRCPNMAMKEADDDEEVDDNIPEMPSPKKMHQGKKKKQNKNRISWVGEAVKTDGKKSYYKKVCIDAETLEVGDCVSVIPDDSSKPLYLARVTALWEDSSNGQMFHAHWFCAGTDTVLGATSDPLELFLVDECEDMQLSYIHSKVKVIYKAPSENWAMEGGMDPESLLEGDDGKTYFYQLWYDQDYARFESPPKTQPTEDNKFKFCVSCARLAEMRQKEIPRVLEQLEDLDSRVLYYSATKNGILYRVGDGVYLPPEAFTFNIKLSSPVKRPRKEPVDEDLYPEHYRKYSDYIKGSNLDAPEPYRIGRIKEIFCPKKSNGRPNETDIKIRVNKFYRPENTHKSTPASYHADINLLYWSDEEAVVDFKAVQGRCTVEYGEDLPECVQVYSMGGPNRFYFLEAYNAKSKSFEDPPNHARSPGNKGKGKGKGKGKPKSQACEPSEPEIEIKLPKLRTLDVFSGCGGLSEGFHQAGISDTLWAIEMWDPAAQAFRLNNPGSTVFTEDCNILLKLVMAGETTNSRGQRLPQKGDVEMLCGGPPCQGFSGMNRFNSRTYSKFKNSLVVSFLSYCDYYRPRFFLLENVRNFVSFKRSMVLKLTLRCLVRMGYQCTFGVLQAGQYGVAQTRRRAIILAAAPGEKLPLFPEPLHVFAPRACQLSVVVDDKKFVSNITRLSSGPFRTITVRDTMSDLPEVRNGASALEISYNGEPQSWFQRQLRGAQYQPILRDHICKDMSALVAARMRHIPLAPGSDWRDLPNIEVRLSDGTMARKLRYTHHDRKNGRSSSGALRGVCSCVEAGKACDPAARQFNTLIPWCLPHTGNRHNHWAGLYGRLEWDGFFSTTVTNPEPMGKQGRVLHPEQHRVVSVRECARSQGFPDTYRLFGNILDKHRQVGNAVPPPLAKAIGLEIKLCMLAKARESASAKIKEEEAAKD
LMPTP inh – LMPTP (human) inhibition | AID 651560 | recombinant LMPTP-A, OMFP fluorogenic substrate, fluorescence intensity | P24666 | 0.22% of 360,000 active | inhibition, % at 20 µM;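 active = compounds that cut the enzyme signal by at least half of the control window in the single-dose screen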
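Assay system: LMPTP-A, protein tyrosine phosphatase of low molecular weight / Medium: pH 6.0 Bis-Tris buffer with DTT and Triton X-100 / Schedule: 50 min enzyme reaction at room temperature, protected from light / Measured by: endpoint fluorescence intensity from OMFP dephosphorylation / Read-out basis: % inhibition relative to no-enzyme and uninhibited control wells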
Large screens that a line does not name were inactive. Compounds with a hit are over-represented: about 2.3% of the library has one in this group of screens.

O=C(NN1C(=O)/C(=C/C=C/c2ccco2)SC1=S)c1ccncc1	STEP block 55.3, Scp1 inh 72.0, SUMO1-SIM PPI 101.4, DNMT1 block 83.7
COc1ccc(CNc2nc(NCc3ccc(OC)cc3)c3[nH]cnc3n2)cc1	LMPTP inh 78
CC(=O)NCCNc1nc2cc(-c3ccc4c(ccn4C)c3)sc2c(=O)n1C	none (no result: Scp1 inh)
C=C(C)C(=O)Nc1cccc(C2=NOC3(C2)C[C@@H](C(N)=O)N(C(=O)c2ccc(OC)cc2)C3)c1 (some centres undefined)	Scp1 inh 99.4, SUMO1-SIM PPI 106.8, DNMT1 block 95.8
O=C(O)CN1C(=O)/C(=C\c2cccc(OCc3ccc(Cl)cc3Cl)c2)SC1=S	NadD inh 30.3
CC(C)(O)C1Cc2cc(/C=C/C(=O)O)c(O)cc2O1 (centres undefined)	Scp1 inh 95
O=C(CCN1C(=O)/C(=C/C=C/c2ccccc2)SC1=S)Nc1nc2ccccc2s1	NadD inh 42.2
O=C(NC1CC1)C1CCN(S(=O)(=O)c2cc(Cl)ccc2Cl)CC1	none
CC1CC(C)C[N+](=C2C=C(N3CCCC3)CC(C)(C)C2)C1 (centres undefined)	Scp1 inh 96
COc1nc(Nc2nc3ccccc3c(=O)[nH]2)nc2ccc(C)cc12	SUMO1-SIM PPI 47
CCC(CC)C(=O)N(C)c1c(C)nc2c(OCc3ccc(F)c(F)c3)cccn12	none (no result: Scp1 inh)
O=[N+]([O-])c1ccccc1N=Nc1ccc(O)cc1O	none
COc1ccc(OC)c(NC(=S)N2CCN(c3ccccn3)CC2)c1	none
CC(C)CN(Cc1cc(=O)oc2cc(-c3ccccc3)c(O)cc12)CC(C)C	none
CCc1ccccc1NC(=O)CCS(=O)(=O)c1ccc(Br)cc1	none
CN(C)CCNC(=O)c1cccc2nc3c(ccc4ccccc43)nc12	DNMT1 block 61
CCOC(=O)c1c2ccc(OCC(=O)NN)cc2n2ccccc12	none
COc1ccc(OC)c(NS(=O)(=O)c2ccc3c(c2)C(C)(C)C(=O)N3C)c1	none
CCOc1ccc(NC(=O)c2ccc(CNc3c(N4CCCC4)c(=O)c3=O)cc2)cc1	SUMO1-SIM PPI 45
Cc1ccccc1C(=O)NC(CC(C)C)C(=O)OCc1cc(=O)n2cc(Br)ccc2n1 (centres undefined)	none
Cc1cc(N2CCN(C(C(=O)NC3CCCC3)c3ccc(-c4ccccc4)cc3)CC2)c2ccccc2n1 (centres undefined)	LMPTP inh 94.0 (no result: STEP block, Scp1 inh, NadD inh, DNMT1 block)
CCCCCCCCCCCC1N=C(N)NC(CCCO)=C1C(=O)OC (centres undefined)	SUMO1-SIM PPI 103
O=C(OCc1ccccc1)/C(=C/c1cccc2ccccc12)NC(=O)c1ccccc1	none
CCc1cccc(NC(=O)c2ccc(CNc3c(N4CCCC4)c(=O)c3=O)cc2)c1	SUMO1-SIM PPI 49
COc1cccc2nc3c(C(=O)NCCN(C)C)cccc3cc12	DNMT1 block 60
CCOc1ccc2nc3cc(NCc4ccc(OC)cc4)ccc3c(N)c2c1	SUMO1-SIM PPI 110, NadD inh 47
Cc1c(C(=O)O)cccc1-c1ccc(/C=C2\SC(=O)NC2=O)o1	none
C/C(=N\OCc1nc2ccccc2c(=O)n1/N=C/c1cc([N+](=O)[O-])ccc1O)c1ccccc1	NadD inh 31.8
Cc1ccc(C(=O)NC(=S)c2c(C)cc3ccccn23)cc1	none (no result: Scp1 inh)
Cc1cc(C)c(S(=O)(=O)/N=C2\C=CC(=O)C(Cl)=C2)c(C)c1	NadD inh 47.4
Cc1[nH]n(-c2ccccc2)c(=S)c1C=Nc1ccc([N+](=O)[O-])cc1	Scp1 inh 74.3
COc1ccccc1CNc1nc(NCc2ccc(NC(C)=O)cc2)c2sccc2n1	LMPTP inh 65 (no result: Scp1 inh)
CN1CCc2nc3sc(C(=O)C45CC6CC(CC(C6)C4)C5)c(N)c3cc2C1	DNMT1 block 77.7
Cc1oc(-c2ccccc2F)nc1CS(=O)(=O)CC(=O)NCc1ccccc1Cl	none
COc1cc(/C=N/NC(=O)c2ccc(O)cc2)ccc1OCC(=O)Nc1cccc([N+](=O)[O-])c1	SUMO1-SIM PPI 93
COc1ccc(N(Cc2ccccc2)S(=O)(=O)c2cccc(C(=O)Nc3ncccc3C)c2)cc1	none
O=C(Nc1ccccn1)c1ccc(Br)s1	none
O=C(O)CCNc1ccc(NCCC(=O)O)c2c1C(=O)c1ccccc1C2=O	STEP block 95.7, Scp1 inh 86.2, SUMO1-SIM PPI 60.3, DNMT1 block 96.5, LMPTP inh 72.0
Nc1c(C(=O)Nc2ccc(F)cc2)sc2nc(-c3ccco3)ccc12	none
COc1ccc(-n2ccc(=O)c(C(=O)O)n2)c(OC)c1	none
CCOc1ccc(C2C(C(=O)c3ccco3)=C(O)C(=O)N2CCCn2ccnc2)cc1OC (centres undefined)	SUMO1-SIM PPI 47
CC(C)CC1=C/C(=C/c2ccc(-c3ccccc3)o2)C(=O)O1	NadD inh 74, DNMT1 block 92
CCOC(=O)[C@]12CCC=C1N(CCC1=CCCCC1)C(=O)[C@H](CC(=O)N1CCSCC1)C2	none (no result: STEP block, Scp1 inh, DNMT1 block)
CCn1c(C)cc(/C=C2\NC(=O)N(CC(=O)Nc3ccc(F)cc3)C2=O)c1C	none
O=C(O)CSc1nc(-c2ccccc2)nc2c1CCCC2	none
O=C1NN(c2ccc(F)c(Cl)c2)C(=O)/C1=C\c1cccc(OC(=O)c2cccs2)c1	NadD inh 30
Cc1ccc(/C=C2\C(=N)N3N=C(CC(=O)N4CCCCC4)SC3=NC2=O)cc1	none
CCOC(=O)c1c(N)sc2c1CCC(CC)C2 (centres undefined)	none
COc1ccc(N2CCN(C(=O)C3CCN(S(=O)(=O)c4ccc5c(c4)oc(=O)n5C)CC3)CC2)cc1	none
NC(=S)NN=C1Cc2cccc3cccc1c23	LMPTP inh 53.3
COc1cc(NC(=O)C2CCC(CNc3c(N4CCCCC4)c(=O)c3=O)CC2)cc(OC)c1 (centres undefined)	DNMT1 block 52
O=C(Nc1cccc(Cl)c1)c1csc([C@H]2C[C@H](O)[C@@H](CO)O2)n1	none (no result: Scp1 inh)
NC(CSC(c1ccccc1)(c1ccccc1)c1cccc2ccccc12)C(=O)O (centres undefined)	NadD inh 41.7, DNMT1 block 68.6
CN(C)C(=S)c1ccc(N(C)C)cc1	none
Brc1ccc(CN2CCCCCC2)cc1	none
COc1ccc(C(=O)NN/C(C)=C/C(=O)C(F)(F)C(F)(F)C(F)(F)F)cc1	none
